Shown is part of a subset that was picked to be rich in hits.
Ecoli WT growth = growth inhibitors of wild type E. coli, primary screen, strain BW25113 wild type, absorbance readout; E. coli BW25113 growth inhibition, OD600; 0.05% of 20,000 active; AID 552, 2006; inhibition, % at 10 µM; in the data active = inhibition above about 40%;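 note: bacteria exposed to compound for 20 hours at 37 °C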
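Assay system: Bacterial strain in a whole-cell growth screen | Amount: Inoculum from a 1:1000 dilution of a 1.5 h subculture | Detection: Absorbance at 615 nm as a measure of bacterial growth | Timing: 20 h exposure, 37 °C | Buffer or medium: LB plus kanamycin 50 µg/mL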
An asterisk follows results filed as active.

SMILES	Ecoli WT growth
NS(=O)(=O)c1cc2c(cc1Cl)NC(C1C[C@H]3C=C[C@@H]1C3)NS2(=O)=O (some centres not stated)	14
CCOC(=O)C1CCCn2c1nc1sc3c(c1c2=O)CCCC3 (configuration not stated)	3
CCn1cc(C(=O)O)c(=O)c2cc(F)c(N3CCN(C(=O)Nc4ccccc4)CC3)cc21	63*
CC1(C)C(=O)C2(CCCCC2)C(=O)OC1c1ccc(O)cc1 (configuration not stated)	-19
Cc1cn([C@H]2C[C@H](N=[N+]=[N-])[C@@H](CO)O2)c(=O)[nH]c1=O	72*
CCOC(=O)N1CCN(C(=O)c2ccc(NC(=O)c3ccc(C)cc3)cc2)CC1	-21
Cc1c(Br)cc(C(=O)OC2CCN(C)CC2)c(C)c1C	-17
Cc1cc2c(c(=O)o1)C(C13C=CC(CC1)C3)C(C#N)=C(N)O2 (configuration not stated)	-4
COc1ccc2c3c(c(=O)oc2c1OCC(N)=O)CCCC3	-1
Cc1noc(/C=C/N(C)C)c1S(=O)(=O)N1CCCC(C(=O)NCCC2=CCCCC2)C1 (configuration not stated)	5
CCc1ccccc1N1CC(C(=O)O)CC1=O (configuration not stated)	-16
O=S(=O)(NCCSc1nnnn1-c1ccccc1)c1cccs1	-13
COc1ccc(NC(=O)c2ccco2)cc1NC(=O)c1cccnc1	-14
Cc1ccc2[nH]c(=O)c(C(c3nnnn3CCc3ccccc3)N3CCOCC3)cc2c1 (configuration not stated)	6
C=CCn1c2ccccc2c2nnc(SCC(=O)NC(C(=O)OC)C(C)C)nc21 (configuration not stated)	4
Cc1cc(-c2ccccc2)n(-c2ccc(C(=O)N3CCN(c4ncccn4)CC3)cc2)n1	-1
CCN(CC(=O)NC)S(=O)(=O)c1ccc(Br)cc1	-13
CCC(C)n1c(C)nc2c(c1=O)c1nc3ccccc3nc1n2-c1ccc2c(c1)OCCO2 (configuration not stated)	-13
O=C1CC(N2CCN(C3CCc4ccccc4C3)CC2)C(=O)N1c1ccccc1 (configuration not stated)	0
Cc1cc(C)c(S(=O)(=O)N(C)CC(=O)NC2CCCC2)c(C)c1	0
Cc1ccc(S(=O)(=O)NC(C)(C)CSc2nnc(N)s2)cc1	-19
CCOC(=O)c1ccc(CSc2nnc(N)s2)cc1	-15
NS(=O)(=O)c1ccc(C(=O)O)cc1	11
Cc1cc(C)c2c(CC(=O)Nc3nccs3)coc2c1	-16
Nc1nc(N2CCN(C/C=C/c3ccccc3)CC2)nc2ccccc12	-1
SMILES	Ecoli WT growth
CCn1cc(C(=O)O)c(=O)c2cc(F)c(N3CCNCC3)cc21	76*
Cc1ccc(-n2c(-c3ccncc3)nnc2-c2cccs2)cc1	0
CCCOc1ccccc1Nc1nnc(C)c(=O)[nH]1	-22
C=CCn1c(SCC(=O)c2cc(C)n(C(C)COC)c2C)nc2sc(C)c(C)c2c1=O (configuration not stated)	-3
CSc1nc2nc(-c3ccccc3)cc(C(F)(F)F)n2n1	-18
CC(=O)c1cc(F)c(N2CCN(C(=O)Cc3ccccc3)CC2)cc1C	0
CCC1Cc2c(nc3c4c(nc(N5CCOCC5)c(C#N)c24)NC(C)=N3)O1 (configuration not stated)	-4
Cc1cnc(C(=O)NCCc2ccc(S(=O)(=O)NC(=O)NC3CCCCC3)cc2)cn1	19
COC(=O)c1ccc(-n2nnnc2SCc2nn[nH]n2)cc1	8
CCn1cc(C(=O)O)c(=O)c2cnc(N3CCNCC3)nc21	45*
O=S(=O)(Nc1cccnc1)c1ccc(Cl)c(C(F)(F)F)c1	-1
CCCN(S(=O)(=O)c1ccc(OCC)cc1)S(=O)(=O)c1cccs1	10
Cc1cc(C)n(Cc2cc(C)c(Cn3nc(C)cc3C)cc2C)n1	-1
CCC(C)(C)NC(=O)C(OC(=O)c1ccco1)c1ccccc1OC (configuration not stated)	-2
O=c1[nH]c(=O)n([C@H]2C[C@H](O)[C@@H](CO)O2)cc1F	17
COc1cc2nc(N3CCNCC3)nc(N)c2cc1OC	-16
COc1cccc(NC(=O)CSCc2n[nH]c(=O)[nH]2)c1	-10
O=c1c2ccccc2nc2n1CCCCN2	-11
O=C(c1ccccc1CCc1ccccc1)N1CCOCC1	-16
CCCNC(=O)C1CCN(S(=O)(=O)c2ccc(Br)cc2)CC1	22
O=C(Nc1nonc1NC(=O)C1CCCCC1)C1CCCCC1	-8
CCOC(=O)c1cc2c(=O)n3cccc(C)c3nc2n(CCc2ccccc2)c1=N	7
CCCNCC(O)COc1ccccc1C(=O)CCc1ccccc1 (configuration not stated)	11
CCOC(=O)N1CCN(C(=O)C(NS(=O)(=O)c2cccc3nsnc23)c2ccccc2)CC1 (configuration not stated)	16
O=C(CN1CCCC1)Nc1ccc(-c2nc3cc(NC(=O)CN4CCCC4)ccc3o2)cc1	-7
Cc1cc(C)c(S(=O)(=O)Nc2ccc[nH]c2=O)c(C)c1	-16
